Results of several laboratories.
Each line is one published result; the experiments were not run side by side.
Target: TGF-beta receptor type-1 (TGFBR1, Homo sapiens, UniProt P36897)
One construct used (P36897 1-503): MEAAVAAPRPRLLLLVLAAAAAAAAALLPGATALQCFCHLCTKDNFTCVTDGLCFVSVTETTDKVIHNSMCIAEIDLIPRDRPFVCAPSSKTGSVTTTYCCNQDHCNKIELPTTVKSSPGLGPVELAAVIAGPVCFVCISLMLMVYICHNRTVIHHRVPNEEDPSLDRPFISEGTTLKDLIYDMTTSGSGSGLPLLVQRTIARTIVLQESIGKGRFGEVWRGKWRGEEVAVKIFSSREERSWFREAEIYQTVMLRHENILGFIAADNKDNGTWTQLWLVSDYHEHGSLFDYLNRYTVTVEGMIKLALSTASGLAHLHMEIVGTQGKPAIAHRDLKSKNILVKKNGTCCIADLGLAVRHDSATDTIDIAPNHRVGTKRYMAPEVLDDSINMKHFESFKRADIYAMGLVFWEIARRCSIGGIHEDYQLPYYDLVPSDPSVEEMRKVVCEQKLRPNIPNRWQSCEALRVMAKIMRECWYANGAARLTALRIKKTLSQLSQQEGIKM

SMILES	test	conditions	measurement	result
C#Cc1cccc(Nc2ncnc3cc(OCCOC)c(OCCOC)cc23)c1	cell-free assay	0.5 µM	remaining signal	99.1%
CO[C@H]1CC[C@H](CNc2ccc(S(=O)(=O)NC(=O)c3ccc(N4CCN(CC5=C(c6ccc(Cl)cc6)CC(C)(C)CC5)CC4)cc3Oc3cnc4[nH]ccc4c3)cc2[N+](=O)[O-])CC1	cell-free assay, competition with immobilised ligand	1 µM	remaining binding	84%
CCN(CC)c1ccc(C2=NNC(=O)CC2C)cc1[N+](=O)[O-] (stereo not shown)	enzyme activity, inhibitor	10 µM	remaining activity	89%
Cc1cnc(NC2CCOCC2)nc1-n1cnc(C(=O)NC(CN)c2cc(F)cc(Cl)c2)c1 (stereo not shown)	enzyme activity, inhibitor, radiometric	1 µM	remaining activity	98%
COc1cc(Nc2cnc(C#N)c(O[C@H](C)CN(C)C)n2)ncc1-c1cnn(C)c1	enzyme activity, inhibitor, radiometric	1 µM	remaining activity	122%
CN(C)C(=O)Cn1cc(-c2nc(C3(c4ccc(-c5cnc(N)nc5)cc4)CC3)no2)cn1	cell-free assay, competition with immobilised ligand	1 µM	remaining binding	97%
Cc1cc(NC(=O)c2cccc3cc(-c4cccc5[nH]nc(N)c45)ccc23)ccc1F	enzyme activity, inhibitor	0.1 µM	activity vs control	120%
O=C(CSc1nc2nccnc2c(=O)n1CCc1ccccc1)Nc1nccs1	enzyme activity, inhibitor	10 µM	inhibition	1%
O=C(Nc1cnn(-c2csc(C(=O)NC3COC3)c2)c1)Nc1c(F)cccc1Cl	enzyme activity, inhibitor	5 µM	remaining activity	97.4%
Fc1ccc(-c2ncn(C3=CCCCC3)c2-c2ccncc2)cc1	cell-free assay, TR-FRET	1 µM	inhibition	19%
COc1cc(-c2cc(-c3ccc(N4CCNCC4)cc3)cnc2C)cc(OC)c1OC	enzyme activity, inhibitor	1 µM	inhibition	32%
CSc1cccnc1N1CCN(Cc2nc3ccccc3[nH]2)CC1	cell-free assay, competition with immobilised ligand	1 µM	remaining binding	100%
Cc1ccc(NC(=O)c2ccc(CN3CCN(C)CC3)cc2)cc1Nc1nc(-c2cccnc2)cs1	cell-free assay	0.5 µM	remaining signal	98.5%
CO[C@@H](C)c1c(Nc2ccc([C@@H](N(C)C(=O)C3CCS(=O)(=O)CC3)C(F)(F)F)cc2)cnc2cc(Cl)nn12	cell-free assay, competition with immobilised ligand	1 µM	remaining binding	95%
Cc1cccc(-c2[nH]c(C(C)(C)C)nc2-c2ccc3c(c2)OCO3)n1	cell-free assay	0.5 µM	remaining signal	35.8%
CC(C)(C)c1nc2c(s1)c1nc(N)ncc1c1ccc(NS(=O)(=O)c3c(F)cccc3F)c(F)c12	enzyme activity, inhibitor, radiometric	1 µM	remaining activity	102%
COc1cc(/C=C/C(=O)CC(=O)/C=C/c2ccc(O)c(OC)c2)ccc1O	enzyme activity, inhibitor	1 µM	activity vs control	82%
Cc1cc(-n2nc(Cc3cc(F)cc(C(F)(F)F)c3)nc2C)ccc1C(N)=O	cell-free assay, competition with immobilised ligand	1 µM	remaining binding	94%
COc1cc2ncnc(Nc3ccc(F)c(Cl)c3)c2cc1OCCCN1CCOCC1	cell-free assay	0.5 µM	remaining signal	99.6%
COc1cccc(F)c1Cn1cnc(-c2ccc(F)cc2)c1-c1ccncc1	cell-free assay, TR-FRET	1 µM	inhibition	20%
CN1CC(Oc2cnc(C#N)cc2-c2ccn3nc(NC(=O)C4CC4)cc3c2)C1	enzyme activity, inhibitor	1 µM	inhibition	-9%
C[S+]([O-])c1ccc(-c2nc(-c3ccncc3)c(-c3ccc(F)cc3)[nH]2)cc1 (stereo not shown)	cell-free assay	0.5 µM	remaining signal	101%
CN(C)c1ncnc(-c2ccc3nc(Nc4cc(CN5CCN(C(=O)CC(F)(F)F)CC5)ccn4)[nH]c3c2)c1Cl	cell-free assay, competition with immobilised ligand	1 µM	remaining binding	100%
Fc1ccc(-c2ncn(-c3ccc(-c4ccccc4)cc3)c2-c2ccncc2)cc1	cell-free assay, TR-FRET	1 µM	inhibition	15%
O=C(O)c1cc(-c2ccc(C3CCNCC3)cc2)c2ccc(-c3ccc(C(F)(F)F)cc3)cc2c1	cell-free assay, competition with immobilised ligand	1 µM	remaining binding	81%
COc1cccc(F)c1Cn1cnc(-c2ccncc2)c1-c1ccc(F)cc1	cell-free assay, TR-FRET	1 µM	inhibition	19%
CCCCN(CCCC)C(=O)CN1C[C@H](c2cc(OC)c3c(c2)OCO3)[C@@H](C(=O)O)[C@@H]1CC(C)(C)CCC	cell-free assay, competition with immobilised ligand	1 µM	remaining binding	98.6%
Nc1ncnc2occ(-c3ccc(NC(=O)Nc4cc(C(F)(F)F)ccc4F)cc3)c12	cell-free assay	20 µM	remaining signal	52%
